{"data": "Published values from different studies", "cell line": "NCI-H460", "observed": "cell growth or viability", "note": "Lines come from different studies, so protocols differ."}
{"Structure (SMILES)": "N.N.[Cl][Pt][Cl]", "measurement": "IC50", "value": "19 µM"}
{"Structure (SMILES)": "N.N.[Cl][Pt][Cl]", "setting": "24 h", "measurement": "IC50", "value": "50.5 µM"}
{"Structure (SMILES)": "C1COCCN1.COc1ccc(/C=C\\c2cc(I)c(OC)c(I)c2)cc1OP(=O)(O)O", "assay": "SRB", "setting": "48 h", "measurement": "GI50", "value": "0.033 µg/mL"}
{"Structure (SMILES)": "COc1cc([C@@H]2c3cc4c(cc3[C@H](O)[C@H]3COC(=O)[C@H]23)OCO4)cc(OC)c1OC", "assay": "MTT", "setting": "72 h", "measurement": "EC50", "value": "0.0002 µM"}
{"Structure (SMILES)": "Cc1cccc(-n2ncc(Cl)c(Cl)c2=O)c1", "assay": "resazurin", "setting": "96 h", "measurement": "IC50", "value": "1.5 µM"}
{"Structure (SMILES)": "N.N.[Cl][Pt][Cl]", "assay": "MTT", "setting": "72 h", "measurement": "IC50", "value": "3 µM"}
{"Structure (SMILES)": "C=C(C)[C@@H]1CC[C@]2(CO)CC[C@]3(C)[C@H](CC[C@@H]4[C@@]5(C)CC[C@H](O)C(C)(C)[C@@H]5CC[C@]43C)[C@@H]12", "setting": "48 h", "measurement": "IC50", "value": "11.5 µM"}
{"Structure (SMILES)": "CN1C[C@H](C(=O)N[C@]2(C)O[C@@]3(O)[C@@H]4CCCN4C(=O)[C@H](Cc4ccccc4)N3C2=O)C=C2c3cccc4[nH]cc(c34)C[C@H]21", "assay": "MTT", "setting": "72 h", "measurement": "EC50", "value": "~25 µM"}
